# In ChEMBL document CHEMBL2407047, “Molecular design, synthesis and biological evaluation of 1,4-dihydro-4-oxoquinoline ribonucleosides as TcGAPDH inhibitors with trypanocidal activity” (Bioorg Med Chem Lett, 2013):
# Tests used:
# [1] = target: T1, Glyceraldehyde-3-phosphate dehydrogenase, glycosomal (Trypanosoma cruzi, UniProt P22513); test: Competitive inhibition of Trypanosoma cruzi glycosomal GAPDH NAD+ binding site by ITC method; conditions: read-out: Ki(app)
# Procedure, shortened: (§1)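 Enzyme assays were run by isothermal titration calorimetry (ITC), probing the GAPDH NAD+ cosubstrate site and the active site. Affinity is reported as apparent Ki. Mode of inhibition was judged from how NAD+ and G3P KM and Vmax respond. Kinetic models were compared by second-order Akaike's information criterion.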
# [2] = test system: Saccharomyces cerevisiae; test: Cytotoxicity against Saccharomyces cerevisiae by FUN-1 fluorescence assay; type: organism-based; conditions: in vivo
# Procedure, shortened: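 Log-phase S. cerevisiae (CBMAI 0194) was grown in LB with 2% glucose and 10 mmol L⁻¹ acetate buffer, pH 5, at 37 °C. Cells were resuspended in NaHEPES pH 7.2 at 10⁷ cells mL⁻¹ and stained with FUN-1 (working solution 200 µmol L⁻¹) for 30 min, with or without compound, in 0.6% DMSO. Fluorescence (excitation 485 nm; emission 530/620 nm) was read every 10 min for 1 h at 37 °C. Viability was taken from the red/green ratio.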
# [3] = target: T1, Glyceraldehyde-3-phosphate dehydrogenase, glycosomal; test: Non-competitive inhibition of Trypanosoma cruzi glycosomal GAPDH active site by ITC method; conditions: read-out: Ki(app); procedure, shortened: as §1
# [4] = Selectivity index, ratio of C57BL/6 mouse spleen cells to trypomastigotes forms of Trypanosoma cruzi Tulahuen infected in monkey LLC-MK2 cells; type: toxicity, cell-based; conditions: read-out: Selectivity Index
# [5] = test system: Trypanosoma cruzi; test: Trypanocidal activity against trypomastigotes forms of Trypanosoma cruzi Tulahuen infected in monkey LLC-MK2 cells after 24 hrs by beta-galactosidase reporter assay; type: functional
# [6] = Cytotoxicity against C57BL/6 mouse spleen cells after 24 hrs using propidium iodide by flow cytometry; type: cell-based
# Procedure, shortened: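 Spleen cells were isolated from C57BL/6 mice by mechanical dissociation. They were incubated with compound at 5·10⁶ cells mL⁻¹ for 24 h at 37 °C under 5% CO2, then stained with 10 µg mL⁻¹ propidium iodide and analysed by flow cytometry. Two experiments were run in duplicate; mean plus standard deviation is reported.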
# [7] = target: T1, Glyceraldehyde-3-phosphate dehydrogenase, glycosomal; test: Inhibition of Trypanosoma cruzi glycosomal GAPDH; procedure, shortened: as §1
# T1 sequence (P22513 whole entry): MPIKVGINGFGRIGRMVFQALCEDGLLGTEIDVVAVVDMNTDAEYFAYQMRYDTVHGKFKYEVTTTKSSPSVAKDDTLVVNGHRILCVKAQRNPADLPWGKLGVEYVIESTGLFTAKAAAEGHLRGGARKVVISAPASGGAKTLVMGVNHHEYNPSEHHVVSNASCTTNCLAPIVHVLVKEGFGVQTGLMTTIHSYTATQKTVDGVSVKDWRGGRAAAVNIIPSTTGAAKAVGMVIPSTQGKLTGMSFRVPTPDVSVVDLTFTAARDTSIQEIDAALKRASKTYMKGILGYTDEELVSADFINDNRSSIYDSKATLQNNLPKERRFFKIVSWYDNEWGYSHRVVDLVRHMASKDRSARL
Structure (SMILES),Ki [1] [µM],Ki [3] [µM],selectivity ratio [4],Activity [5] [µmol/L],Activity [6] [µmol/L],further results
Cc1ccc2c(=O)c(C(=O)O)cn([C@@H]3O[C@H](CO)[C@@H](O)[C@H]3O)c2c1,17.1,–,–,–,–,–
O=C(Cn1ccnc1[N+](=O)[O-])NCc1ccccc1 [BENZNIDAZOLE],–,–,> 26,19,> 500,–
O=C(O)c1cn([C@@H]2O[C@H](CO)[C@@H](O)[C@H]2O)c2cc(Br)ccc2c1=O,16,151,> 27,18,> 500,–
CCOC(=O)c1cn([C@@H]2O[C@H](COC(=O)c3ccccc3)[C@@H](OC(=O)c3ccccc3)[C@H]2OC(=O)c2ccccc2)c2ccc(Cl)cc2c1=O,–,–,–,–,–,IC50 [7]: 40.7 µM
COc1ccc2c(c1)c(=O)c(C(=O)O)cn2[C@@H]1O[C@H](CO)[C@@H](O)[C@H]1O,18.7,305,1,>500,> 500,–

# Now from value to molecule, other results behind:
Ki [1] [µM],Ki [3] [µM],Structure (SMILES),selectivity ratio [4],Activity [5] [µmol/L],Activity [6] [µmol/L],further results
32.3,–,O=C(O)c1cn([C@@H]2O[C@H](CO)[C@@H](O)[C@H]2O)c2ccc(Cl)cc2c1=O,–,–,–,–
59.5,105,COc1ccc2c(=O)c(C(=O)O)cn([C@@H]3O[C@H](CO)[C@@H](O)[C@H]3O)c2c1,–,–,–,Activity [2]: Toxic
29.5,–,O=C(O)c1cn([C@@H]2O[C@H](CO)[C@@H](O)[C@H]2O)c2ccc(Br)cc2c1=O,–,–,–,Activity [2]: Toxic
57.6,–,Cc1ccc2c(c1)c(=O)c(C(=O)O)cn2[C@@H]1O[C@H](CO)[C@@H](O)[C@H]1O,–,–,–,–
